The values below come from publication PMC5357090 (Saudi Pharmaceutical Journal : SPJ, 2016).

The structures appear in SMILES notation. Where two headings read alike, the source gives them in different places.

Experiment [1] deals with HeLa. In words: In vitro anticancer activity, MTT assay, HeLa. It counts as cell-based, human. The settings on record: for IC50: Homo sapiens, HeLa, 48 h; for anticancer activity against HeLa cells (in words): MTT, 48 h exposure, compared with the standard cisplatin. An outline of the steps: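 HeLa cells came from NCCS and were kept in MEM with 10% FBS at 37 °C and 5% CO2. Cells were seeded at 10,000/well in 5% FBS medium and left 24 h to attach. DMSO solutions were diluted in serum-free medium to 6.25–100 µM (five concentrations) and applied for 48 h, in triplicate. MTT was added for 4 h at 37 °C, formazan dissolved in DMSO, and A570 read. % inhibition was taken against untreated control. IC50 came from nonlinear regression against log concentration.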

Experiment [2] deals with MCF-7. In words: In vitro anticancer activity, MTT assay, MCF-7. The format is cell-based. The settings on record: for IC50: Homo sapiens, MCF7, 48 h, read-out: IC50 MCF-7; for anticancer activity against MCF-7 cells (in words): MTT, 48 h exposure, compared with the standard cisplatin.
Experiment [3] relates to α-amylase. Kind of experiment: α-Amylase assay. It counts as biochemical. The settings on record: compared to the standard acarbose; 50-1000 μm. The procedure, abridged: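 α-Amylase was used at 0.1 mg/mL in PBS (0.02 mol/L, pH 6.8). Enzyme was preincubated with the test solution at 37 °C for 5 min. The reaction was started with 1.0% (w/v) starch. It was stopped with DNS reagent (1% dinitrosalicylic acid, 0.05% Na2SO3, 1% NaOH), then heated at 100 °C for 5 min and cooled to room temperature. Absorbance was read at 540 nm.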

The mark [4] stands for this setting: read-out: IC50 values, range over MCF-7 and HeLa cells.

As for `O=C(Nc1cccc(-c2nnc(C3CCCCC3)o2)c1)C1CCCC1` [Compound 7g, Cyclopentane carboxylic acid [3-(5-cyclohexyl-[1,3,4]oxadiazol-2-yl)-phenyl]-amide], the IC50 in experiment [1] (read-out: IC50 HeLa) and in experiment [2] was ≥ 100 µM in each case. In addition, in experiment [3], the “inhibitory activity against α-amylase (in words)” value (“inhibitory activity” below) is “moderate activities”.
As to `Cc1ccc(S(=O)(=O)Nc2cccc(-c3nnc(C4CCCCC4)o3)c2)cc1` [Compound 8a, N-[3-(5-Cyclohexyl-[1,3,4]oxadiazol-2-yl)-phenyl]-4-methyl-benzenesulphonamide], the IC50 in experiment [1] (read-out: IC50 HeLa) and in experiment [2] was ≥ 100 µM throughout.
Take `O=C(Nc1cccc(-c2nnc(C3CCCCC3)o2)c1)c1ccc(Cl)cc1` [Compound 7a, 4-Chloro-N-[3-(5-cyclohexyl-[1,3,4]oxadiazol-2-yl)-phenyl]-benzamide]: the IC50 in experiment [1] (read-out: IC50 HeLa) and in experiment [2] was ≥ 100 µM in each case.
Turning to `O=S(=O)(Nc1cccc(-c2nnc(C3CCCCC3)o2)c1)c1cc(Cl)cc(Cl)c1` [Compound 8c, 3,5-Dichloro-N-[3-(5-cyclohexyl-[1,3,4]oxadiazol-2-yl)-phenyl]-benzenesulphonamide], the IC50 in experiment [1] (read-out: IC50 HeLa) and in experiment [2] was ≥ 100 µM each time. The “inhibitory activity” value in experiment [3] is reported as “better than all other compounds”.
As for `COc1cccc(NC(=O)Nc2cccc(-c3nnc(C4CCCCC4)o3)c2)c1` [Compound 6c, 1-[3-(5-Cyclohexyl-[1,3,4]oxadiazol-2-yl)-phenyl]-3-(3-methoxy-phenyl)-urea], the IC50 in experiment [1] (read-out: IC50 HeLa) was 45.6 µM; in experiment [1] (setting [4]), 23.5 to 45.6 µM; in experiment [2], 28.6 µM. The “anticancer activity against HeLa cells (in words)” value in experiment [1] was “significant activity”. Besides, the “anticancer activity against MCF-7 cells (in words)” value in experiment [2] is reported as “significant activity”.
Consider `O=C(Nc1ccc(F)cc1)Nc1cccc(-c2nnc(C3CCCCC3)o2)c1` [Compound 6a, 1-[3-(5-Cyclohexyl-[1,3,4]oxadiazol-2-yl)-phenyl]-3-(4-fluoro-phenyl)-urea], for which the results for the IC50 in experiment [1] (read-out: IC50 HeLa) and in experiment [2] were 79.7 µM and 81.6 µM, respectively. The “anticancer activity against HeLa cells (in words)” value in experiment [1] is listed as “good activity”. The “anticancer activity against MCF-7 cells (in words)” value in experiment [2] is reported as “good activity”. In addition, the “inhibitory activity” value in experiment [3] was “moderate activities”.
Turning to `O=C(Cc1ccccc1F)Nc1cccc(-c2nnc(C3CCCCC3)o2)c1` [Compound 7c, N-[3-(5-Cyclohexyl-[1,3,4]oxadiazol-2-yl)-phenyl]-2-(2-fluoro-phenyl)acetamide], the IC50 in experiment [1] (read-out: IC50 HeLa) amounted to 80.1 µM. Moreover, in experiment [1], the “anticancer activity against HeLa cells (in words)” value is recorded as “good activity”. Also, in experiment [2], the IC50 amounted to 78.3 µM and the “anticancer activity against MCF-7 cells (in words)” value is on record as “good activity”.
As for `CC(C)(C)c1ccc(S(=O)(=O)Nc2cccc(-c3nnc(C4CCCCC4)o3)c2)cc1` [Compound 8b, 4-tert-Butyl-N-[3-(5-cyclohexyl-[1,3,4]oxadiazol-2-yl)-phenyl]-benzenesulphonamide], the IC50 in experiment [1] (read-out: IC50 HeLa) is 62.9 µM. Also, the “anticancer activity against HeLa cells (in words)” value in experiment [1] is recorded as “good activity”. In addition, in experiment [2], the IC50 amounted to 60.9 µM and the “anticancer activity against MCF-7 cells (in words)” value is “good activity”.
As for `O=C(Nc1cccc(-c2nnc(C3CCCCC3)o2)c1)c1ccco1` [Compound 7h, Furan-2-carboxylic acid [3-(5-cyclohexyl-[1,3,4]oxadiazol-2-yl)-phenyl]-amide], the IC50 in experiment [1] (read-out: IC50 HeLa) and in experiment [2] was ≥ 100 µM throughout.
As for `Cc1ccc(C(=O)Nc2cccc(-c3nnc(C4CCCCC4)o3)c2)cc1` [Compound 7b, N-[3-(5-Cyclohexyl-[1,3,4]oxadiazol-2-yl)-phenyl]-4-methyl-benzamide], the half-inhibitory concentration (IC50) in experiment [1] (read-out: IC50 HeLa) and in experiment [2] was ≥ 100 µM each time.
For `O=C(Cc1c[nH]c2ccccc12)Nc1cccc(-c2nnc(C3CCCCC3)o2)c1` [Compound 7f, N-[3-(5-Cyclohexyl-[1,3,4]oxadiazol-2-yl)-phenyl]-2-(1H-indol-3-yl)-acetamide], the figures for the IC50 in experiment [1] (read-out: IC50 HeLa) and in experiment [2] were 100 µM and ≥ 100 µM, respectively. The “inhibitory activity” value in experiment [3] is “better than all other compounds”.
Turning to `O=C(Nc1cccc(-c2nnc(C3CCCCC3)o2)c1)c1cc(F)cc(F)c1` [Compound 7d, N-[3-(5-Cyclohexyl-[1,3,4]oxadiazol-2-yl)-phenyl]-3,5-difluoro-benzamide], the IC50 in experiment [1] (read-out: IC50 HeLa) was 58.8 µM. Further, in experiment [1], the “anticancer activity against HeLa cells (in words)” value is “good activity”. In addition, in experiment [2], the IC50 is 62.4 µM and the “anticancer activity against MCF-7 cells (in words)” value is given as “good activity”. Besides, the “inhibitory activity” value in experiment [3] was “moderate activities”.
For the compound `Cc1ccc(NC(=O)Nc2cccc(-c3nnc(C4CCCCC4)o3)c2)cc1` [Compound 6b, 1-[3-(5-Cyclohexyl-[1,3,4]oxadiazol-2-yl)-phenyl]-3-p-tolyl-urea], the IC50 was 30.4 µM in experiment [1] (read-out: IC50 HeLa), 23.5 to 45.6 µM in experiment [1] (setting [4]) and 23.5 µM in experiment [2]. For the same compound, the “anticancer activity against HeLa cells (in words)” value in experiment [1] is recorded as “significant activity”. For the same compound, the “anticancer activity against MCF-7 cells (in words)” value in experiment [2] was “significant activity”. The “inhibitory activity” value in experiment [3] was “moderate activities”.
In the case of `O=C(C=Cc1ccco1)Nc1cccc(-c2nnc(C3CCCCC3)o2)c1` [Compound 7i, N-[3-(5-Cyclohexyl-[1,3,4]oxadiazol-2-yl)-phenyl]-3-furan-2-yl-acrylamide], the IC50 in experiment [1] (read-out: IC50 HeLa) and in experiment [2] was ≥ 100 µM each time.
On to `O=C(Nc1cccc(-c2nnc(C3CCCCC3)o2)c1)c1cnccn1` [Compound 7e, Pyrazine-2-carboxylic acid [3-(5-cyclohexyl-[1,3,4]oxadiazol-2-yl)-phenyl]-amide], for which the IC50 in experiment [1] (read-out: IC50 HeLa) and in experiment [2] was ≥ 100 µM in each case. In addition, in experiment [3], the “inhibitory activity” value is “moderate activities”.
